Values belong to the molecule of their own block, whether it stands above or below them.
Key:
[1] = biological target: T1, Nuclear receptor subfamily 1 group I member 3 (Mus musculus, UniProt O35627); experiment: Activation of wild type mouse CAR expressed in HEK293 cells at 10 uM by mammalian one-hybrid assay; conditions: hek293, 10 µM
T1 sequence (O35627 whole entry): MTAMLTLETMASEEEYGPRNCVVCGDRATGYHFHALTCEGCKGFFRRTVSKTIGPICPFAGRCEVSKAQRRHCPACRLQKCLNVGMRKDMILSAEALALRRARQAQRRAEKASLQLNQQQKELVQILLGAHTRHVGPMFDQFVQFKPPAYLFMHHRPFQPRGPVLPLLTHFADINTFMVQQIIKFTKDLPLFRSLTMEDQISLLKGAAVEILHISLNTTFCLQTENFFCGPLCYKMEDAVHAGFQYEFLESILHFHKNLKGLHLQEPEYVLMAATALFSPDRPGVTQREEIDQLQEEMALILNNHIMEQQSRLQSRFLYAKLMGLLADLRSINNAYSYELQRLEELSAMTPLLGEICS

[2] = biological target: Nuclear receptor subfamily 1 group I member 3 (Mus musculus, UniProt O35627, F171A); conditions: HEK293, mouse
[3] = biological target: T2, Nuclear receptor subfamily 1 group I member 3 (Mus musculus, UniProt O35627, L212A); experiment: Effect on steroid receptor co-activator 1 binding to mouse CAR L212A mutant […] at 1 uM by yeast two-hybrid assay; format: cell-based; conditions: read-out: Activity
Outline: (§1)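 Yeast expressing wild-type or mutant mouse CAR LBD plus SRC-1, selected on SD plates lacking leucine and tryptophan. Pooled colonies treated with DMSO or compound for 3.5 h. β-Galactosidase activity normalized to cell density. Reference is wild-type CAR + SRC-1 with DMSO (=100). Mean ± SD of two independent determinations, each in triplicate.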

[4] = biological target: T3, Nuclear receptor subfamily 1 group I member 3 (Mus musculus, UniProt O35627, T350M); experiment: Decrease in steroid receptor coactivator 1 binding to mouse CAR T350M mutant […] at 1 uM by yeast two-hybrid assay; format: cell-based; conditions: read-out: Activity
Outline: as §1

[5] = biological target: T3, Nuclear receptor subfamily 1 group I member 3; experiment: Effect on nuclear co-repressor receptor binding to mouse CAR T350M mutant […] at 1 uM by yeast two-hybrid assay; format: cell-based; conditions: read-out: Activity
Outline: as §1, with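 “NCoR,” for “SRC-1,”, “10 µM androstenol” for “wild-type CAR + SRC-1 with DMSO”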

[6] = biological target: T4, Nuclear receptor subfamily 1 group I member 3 (Mus musculus, UniProt O35627, L353A); experiment: Decrease in steroid receptor coactivator 1 binding to mouse CAR L353A mutant […] at 1 uM by yeast two-hybrid assay; format: cell-based; conditions: read-out: Activity
Outline: as §1

[7] = biological target: Nuclear receptor subfamily 1 group I member 3 (Mus musculus, UniProt O35627, I252L); experiment: Activation of mouse CAR I252L mutant expressed in HEK293 cells at 1 uM by mammalian one-hybrid assay; format: cell-based; conditions: hek293, 1 µM
Outline: (§2)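 GAL4 DBD fused to mouse CAR LBD (residues 118-358), wild type or point mutant, cotransfected with UASx4-tk-luc reporter and pCMVβ into HEK293 cells. Cells cultured with DMSO (0.1% v/v) or compound (final 1, 2 or 10 µM). Lysed 24 h post-transfection. Luciferase normalized to β-galactosidase, expressed relative to empty GAL4 vector (=1.0). Mean ± SD, three independent experiments.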

[8] = biological target: T4, Nuclear receptor subfamily 1 group I member 3; experiment: Effect on nuclear co-repressor receptor binding to mouse CAR L353A mutant […] at 1 uM by yeast two-hybrid assay; format: cell-based; conditions: read-out: Activity
Outline: as §1, with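 “NCoR,” for “SRC-1,”, “10 µM androstenol” for “wild-type CAR + SRC-1 with DMSO”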

[9] = biological target: T5, Nuclear receptor subfamily 1 group I member 3 (Mus musculus, UniProt O35627, Y336A); experiment: Decrease in steroid receptor coactivator 1 binding to mouse CAR Y336A mutant […] at 1 uM by yeast two-hybrid assay; format: cell-based; conditions: read-out: Activity
Outline: as §1

[10] = biological target: T2, Nuclear receptor subfamily 1 group I member 3; experiment: Decrease in mouse CAR L212A mutant activation expressed in HEK293 cells at 10 uM by mammalian one-hybrid assay; format: cell-based; conditions: read-out: Activity
Outline: as §2

[11] = biological target: T1, Nuclear receptor subfamily 1 group I member 3; experiment: Increase in nuclear co-repressor receptor binding to wild type mouse CAR expressed in HEK293 cells at 10 uM by yeast two-hybrid assay; conditions: hek293, 10 µM
[12] = biological target: T3, Nuclear receptor subfamily 1 group I member 3; experiment: Decrease in nuclear co-repressor receptor binding to mouse CAR T350M mutant […] at 2 uM by yeast two-hybrid assay; format: cell-based; conditions: read-out: Activity
Outline: (§3)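 Yeast two-hybrid: yeast expressing wild-type or mutant mouse CAR LBD plus SRC-1 or NCoR, selected on SD medium lacking Leu and Trp. Pooled colonies treated with DMSO or test chemical for 3.5 h. β-Galactosidase normalized to cell density. SRC-1 reference: wild-type + DMSO = 100. NCoR reference: 10 µM androstenol = 100. Mean ± SD, two independent determinations, each in triplicate.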

[13] = biological target: T2, Nuclear receptor subfamily 1 group I member 3; experiment: Enhancement of steroid receptor co-activator 1 binding to mouse CAR L212A mutant […] at 2 uM by yeast two-hybrid assay; format: cell-based
Outline: as §3

[14] = biological target: Nuclear receptor subfamily 1 group I member 3 (Mus musculus, UniProt O35627, S251L); experiment: Decrease in steroid receptor coactivator 1 binding to mouse CAR S251L mutant […] at 2 uM by yeast two-hybrid assay; format: cell-based; conditions: read-out: Activity
Outline: as §3

[15] = biological target: T6, Nuclear receptor subfamily 1 group I member 3 (Mus musculus, UniProt O35627, F171L); experiment: Decrease in mouse CAR F171L mutant activation expressed in HEK293 cells at 2 uM by mammalian one-hybrid assay; format: cell-based; conditions: read-out: Activity
Outline: (§4)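 GAL4-DBD fused to mouse CAR LBD (residues 118-358), wild-type or point mutant, cotransfected with UASx4-tk-luc reporter and pCMVβ into HEK293 cells. Cells were exposed to final 1 µM, 2 µM or 10 µM test chemical, or 0.1% v/v DMSO, for 24 h after transfection. Luciferase was normalized to β-galactosidase and set against empty GAL4 vector (=1.0). Mean ± standard deviation, three independent experiments.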

[16] = biological target: T3, Nuclear receptor subfamily 1 group I member 3; experiment: Effect on steroid receptor coactivator 1 binding to mouse CAR T350M mutant […] at 2 uM by yeast two-hybrid assay; format: cell-based; conditions: read-out: Activity
Outline: as §3

[17] = biological target: T6, Nuclear receptor subfamily 1 group I member 3; experiment: Effect on steroid receptor co-activator 1 binding to mouse CAR F171L mutant […] at 2 uM by yeast two-hybrid assay; format: cell-based; conditions: read-out: Activity
Outline: as §3

[18] = biological target: Nuclear receptor subfamily 1 group I member 3 (Mus musculus, UniProt O35627, L253F); experiment: Decrease in steroid receptor coactivator 1 binding to mouse CAR L253F mutant […] at 2 uM by yeast two-hybrid assay; format: cell-based; conditions: read-out: Activity
Outline: as §3

[19] = biological target: T5, Nuclear receptor subfamily 1 group I member 3; experiment: Decrease in steroid receptor coactivator 1 binding to mouse CAR Y336A mutant […] at 2 uM by yeast two-hybrid assay; format: cell-based; conditions: read-out: Activity
Outline: as §3

[20] = biological target: T2, Nuclear receptor subfamily 1 group I member 3; experiment: Activation of mouse CAR L212A mutant expressed in HEK293 cells at 2 uM by mammalian one-hybrid assay; format: cell-based; conditions: hek293, 2 µM
Outline: as §4

[21] = biological target: T3, Nuclear receptor subfamily 1 group I member 3; experiment: Activation of mouse CAR T350M mutant expressed in HEK293 cells at 2 uM by mammalian one-hybrid assay; format: cell-based; conditions: hek293, 2 µM
Outline: as §4

T2 sequence (O35627 whole entry L212A, the tested form may be a part): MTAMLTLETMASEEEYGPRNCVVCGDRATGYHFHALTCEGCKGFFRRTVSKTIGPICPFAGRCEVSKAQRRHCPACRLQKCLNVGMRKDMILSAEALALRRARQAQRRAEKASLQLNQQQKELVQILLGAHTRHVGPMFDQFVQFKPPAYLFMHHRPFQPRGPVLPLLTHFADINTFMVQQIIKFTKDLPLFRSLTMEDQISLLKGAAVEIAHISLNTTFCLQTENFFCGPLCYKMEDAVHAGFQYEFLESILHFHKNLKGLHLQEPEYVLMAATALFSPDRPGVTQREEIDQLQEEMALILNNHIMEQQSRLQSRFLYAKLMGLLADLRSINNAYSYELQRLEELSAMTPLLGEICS
T3 sequence (O35627 whole entry T350M): as the sequence (O35627 whole entry L212A, the tested form may be a part) above, with A212L, T350M counted along it
T6 sequence (O35627 whole entry F171L, the tested form may be a part): as the sequence (O35627 whole entry L212A, the tested form may be a part) above, with F171L, A212L counted along it
T5 sequence (O35627 whole entry Y336A): as the sequence (O35627 whole entry L212A, the tested form may be a part) above, with A212L, Y336A counted along it
T4 sequence (O35627 whole entry L353A): as the sequence (O35627 whole entry L212A, the tested form may be a part) above, with A212L, L353A counted along it
Chain of Nuclear receptor subfamily 1 group I member 3 (Mus musculus, UniProt O35627, L253F) (O35627 whole entry L253F): as the sequence (O35627 whole entry L212A, the tested form may be a part) above, with A212L, L253F counted along it
Chain of Nuclear receptor subfamily 1 group I member 3 (Mus musculus, UniProt O35627, I252L) (O35627 whole entry I252L, the tested form may be a part): as the sequence (O35627 whole entry L212A, the tested form may be a part) above, with A212L, I252L counted along it
Chain of Nuclear receptor subfamily 1 group I member 3 (Mus musculus, UniProt O35627, S251L) (O35627 whole entry S251L): as the sequence (O35627 whole entry L212A, the tested form may be a part) above, with A212L, S251L counted along it
Chain of Nuclear receptor subfamily 1 group I member 3 (Mus musculus, UniProt O35627, F171A) (O35627 whole entry F171A): as the sequence (O35627 whole entry L212A, the tested form may be a part) above, with F171A, A212L counted along it

Activity [1]: 40%
SMILES: COc1ccc(C(=O)CCCc2ccccc2)cc1

activity at 10 µM [2]: < 50%
SMILES: COc1ccccc1CC(CC(=O)Cc1ccccc1)OC (stereo unspecified)

SMILES: Clc1cnc(Oc2ccc(Oc3ncc(Cl)cc3Cl)cc2)c(Cl)c1
activity at 1 µM [3]: < 50% | inhibition at 1 µM [4]: ≥ 50% | activity at 1 µM [5]: < 50% | inhibition at 1 µM [6]: ≥ 50% | Activity [7]: < 50% | activity at 1 µM [8]: < 50% | inhibition at 1 µM [9]: ≥ 50%

SMILES: C[C@]12CC[C@@H](O)C[C@@H]1CC[C@@H]1[C@@H]2CC[C@]2(C)C=CC[C@@H]12 [ANDROSTENOL]
inhibition at 10 µM [10]: 50% | FC [11]: 49

inhibition at 2 µM [12]: ≥ 50% | Activity [13]: >= 50% | inhibition at 2 µM [14]: ≥ 50% | inhibition at 2 µM [15]: 50% | activity at 2 µM [16]: < 50% | activity at 2 µM [17]: ≥ 50% | inhibition at 2 µM [18]: ≥ 50% | inhibition at 2 µM [19]: ≥ 50% | Activity [20]: < 50% | Activity [21]: > 100%
SMILES: Clc1ccccc1C(c1ccccc1)(c1ccccc1)n1ccnc1 [CLOTRIMAZOLE]
